Where only a bound is given, the exact number is not on record here.

The target in data set [1] is T1, KRAS(G12D) (Homo sapiens, UniProt P01116, G12D). As to the kind of experiment: Microscale thermophoresis. The settings on record: Kd from MST, GDP-bound KRAS(G12D). Format: binding.
The test system of data set [2] is cancer cells expressing various mutants of KRAS. Briefly: Cell proliferation, summary. The format is cell-based.
Data set [3] relates to BHK cells expressing GFP-tagged KRAS(G12D). Briefly: Cell signaling assay. Format: cell-based, baby hamster. In a few lines:
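Whole-cell lysates were immunoblotted for phospho-c-Raf, phospho-ERK and phospho-AKT, with vinculin as loading control. Levels were quantified relative to DMSO, averaged from three independent experiments and compared by unpaired Student's t test.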

For data set [4], the target named is GDP-KRAS(G12C) (Homo sapiens, UniProt P01116, G12C). Briefly: Isothermal titration calorimetry. Format: binding. On the technique in general: Isothermal titration calorimetry measures the heat released or taken up as one component is titrated into another.
In data set [5] the target is HRAS (Homo sapiens, UniProt P01112). As to the kind of experiment: Thermal shift assay. Format: binding. The settings on record: 50 μM compound.
Sequence of HRAS (P01112 whole entry): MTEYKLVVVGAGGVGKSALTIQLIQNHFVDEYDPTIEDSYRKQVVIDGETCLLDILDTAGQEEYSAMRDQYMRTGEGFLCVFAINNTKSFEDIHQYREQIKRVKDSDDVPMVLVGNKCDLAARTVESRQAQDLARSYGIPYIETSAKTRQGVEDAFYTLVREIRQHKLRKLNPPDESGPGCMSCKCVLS
For data set [6], the target named is KRAS(Q61H) (Homo sapiens, UniProt P01116, Q61H). As to the kind of experiment: Microscale thermophoresis. Format: binding.
Data set [7] concerns the target T2, KRAS(WT) (Homo sapiens, UniProt P01116). As to the kind of experiment: Intrinsic GDP/GTP nucleotide exchange. Format: biochemical. In a few lines: (§1)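 Recombinant KRAS(WT), BODIPY-GTP (BGTP) and, for SOS-mediated exchange, SOS are each at 0.5 μM. Buffer is 25 mM Tris Cl pH 7.5, 50 mM NaCl, 10 mM MgCl2, with test compound at 0–50 μM. Fluorescence rise on BGTP binding is normalised to the 60 s and KRAS-alone maximum values. Rates come from linear (intrinsic) or single-exponential (SOS) fits, and EC50 from fitting rate versus concentration.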

Data set [8] has as its target GDP-KRAS(G12D) (Homo sapiens, UniProt P01116, G12D). As to the kind of experiment: Isothermal titration calorimetry. The format is binding.
For data set [9], the target named is T2, KRAS(WT). Briefly: Microscale thermophoresis. As to conditions: Kd from MST, GDP-bound KRAS(WT). Format: binding. (In general: Microscale thermophoresis detects binding through changes in fluorescence in a small temperature gradient.)
The target of data set [10] is T1, KRAS(G12D). Briefly: Intrinsic fluorescence. Format: binding. The settings on record: 0 to 50 µM ligand, 2 µM KRAS; qualitative.
In data set [11] the target is NRAS (Homo sapiens, UniProt P01111). As to the kind of experiment: Thermal shift assay. Format: binding. The settings on record: 50 μM compound.
Sequence of NRAS (P01111 whole entry): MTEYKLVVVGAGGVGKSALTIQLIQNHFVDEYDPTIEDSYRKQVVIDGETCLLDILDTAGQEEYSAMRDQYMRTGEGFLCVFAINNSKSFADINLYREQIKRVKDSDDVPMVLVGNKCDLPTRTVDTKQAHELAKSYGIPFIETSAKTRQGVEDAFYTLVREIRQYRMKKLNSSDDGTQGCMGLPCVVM
Data set [12] addresses T2, KRAS(WT). As to the kind of experiment: Intrinsic fluorescence. The settings on record: 0 to 50 µM ligand, 2 µM KRAS; qualitative. The format is binding.
Data set [13] can be described thus: Microsomal stability. The format is in vitro ADME. The settings on record: rat, microsomes.
Data set [14] relates to MDR1. As to the kind of experiment: Permeability and efflux in MDR1-MDCK cell monolayer system. Format: in vitro ADME. As to conditions: dog, MDCK-MDR1.
Data set [15] concerns MDR1-MDCK cell monolayer. The data set is described as above. The settings on record: corrected for cell volume on donor side. The format is in vitro ADME.
Data set [16] relates to MDR1 (P-gp). The data set is described as above. Format: in vitro ADME. As to conditions: dog.
For data set [17], the target named is GDP-KRAS(Q61H) (Homo sapiens, UniProt P01116, Q61H). As to the kind of experiment: Isothermal titration calorimetry. The format is binding.
Data set [18] has as its target KRAS (Homo sapiens, UniProt P01116). As to the kind of experiment: Intrinsic nucleotide release. As to conditions: 50 µM ligand, 100 µM GTP. Format: biochemical.
Data set [19] in a line: Microsomal stability. Format: in vitro ADME. As to conditions: human, microsomes.
The nature of data set [20]: Microsomal stability. The settings on record: mouse, microsomes. The format is in vitro ADME.
Data set [21] has as its target KRAS(G12D)-RafRBD interaction (Homo sapiens, UniProt P01116, G12D). As to the kind of experiment: RBD pull-down assay in BHK cell lysates. Format: cell-based, baby hamster. The settings on record: lysates treated with 10 μM or more, 1 h. In a few lines: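 GTP-bound GFP-KRAS(G12D) and endogenous RAS were pulled down with GST-c-Raf RBD and detected by western blot, with total GFP-KRAS(G12D) and total RAS as loading controls. Signals were normalised to DMSO and averaged over three independent experiments, with unpaired Student's t test.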

In data set [22] the test system is MIAPaCa-2 xenograft tumor. As to the kind of experiment: MIAPaCa-2 subcutaneous xenograft tumor model. The format is in vivo, mouse. As to conditions: 5 mg/kg IP. An outline of the steps: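 Nude mice received MIAPaCa-2 cells subcutaneously in the hind flank and were split after 3 days into groups of equal mean tumour volume (8 vehicle, 7 treated). Dosing was 5 mg/kg test compound in corn oil, or DMSO in corn oil, intraperitoneally 5 days/week. Caliper volumes, (length × width²)/2, were taken twice weekly and body weights weekly. Tumour lysates were blotted for p-ERK, total ERK and GAPDH.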

Data set [23] concerns the target KRAS(WT) with SOS (Homo sapiens, UniProt P01116). Briefly: SOS-mediated GDP/GTP nucleotide exchange. The format is biochemical. An outline of the steps:
as §1

For data set [24], the target named is KRAS with SOS (Homo sapiens, UniProt P01116). As to the kind of experiment: SOS-mediated nucleotide release. The format is biochemical. As to conditions: 50 µM ligand, 100 µM GTP, 0.5 µM SOS.
Data set [25] has as its target KRAS(G12C) (Homo sapiens, UniProt P01116, G12C). Briefly: Microscale thermophoresis. Format: binding.
The target of data set [26] is GDP-KRAS(G13D) (Homo sapiens, UniProt P01116, G13D). As to the kind of experiment: Isothermal titration calorimetry. Format: binding.
Data set [27] deals with GDP-KRAS(WT) (Homo sapiens, UniProt P01116). As to the kind of experiment: Isothermal titration calorimetry. The format is binding. The settings on record: Kd from ITC, GDP-bound KRAS(WT), 25 °C.
Data set [28] relates to SOS. The settings on record: read-out: IC50 in vitro; inhibits SOS; ref 20 Kessler, et al.; cited from earlier work.
The subject of data set [29] is Raf. As to conditions: read-out: IC50 in vitro; inhibits Raf; ref 20 Kessler, et al.; cited from earlier work.
Setting [30] is: MDCK-MDR1, Papparent efflux ratio (ER).

`O=C(O)c1cc(NC(=O)C2CC2c2ccccc2)ccc1O` (centres unmarked) [ACA-14, 2-hydroxy-5-{[(2-phenylcyclopropyl)carbonyl]amino} benzoic acid]: the dissociation constant (Kd) in data set [1] was over 50000 nM; in data set [4] it was 11800 nM; in data set [6] it was 20 ± 10 nM; in data set [8], 45900 nM; in data set [9] it was 4500 ± 1500 nM; in data set [17], 1040 nM. Moreover, the values for the equilibrium dissociation constant (Kd) in [25], in data set [26] and in data set [27] were 340 ± 70 nM, 34100 nM and 1100 nM, respectively. Also, in data set [2], the “Concentration required to inhibit proliferation” value was over 20 µM. In data set [3], the “Concentration required to inhibit MAPK signaling” value was over 20 µM. Moreover, the “Level of phosphorylated ERK (p-ERK)” value in [3] (3 h, serum-starved) is on record as “significantly reduced”. The “Level of phosphorylated c-Raf (p-cRaf)” value in data set [3] (3 h, serum-starved) is listed as “significantly reduced”. Further, the p-AKT level result in data set [3] (3 h, serum-starved, concentration range tested) is reported as “little effect”. For the same compound, the “Change in melting temperature (Tm)” value in [5] and in [11] was “no measurable change” in each case. Moreover, the 50% effective concentration (EC50) amounted to 3800 ± 600 nM in data set [7] and 2100 ± 400 nM in [23]. In addition, the “Change in intrinsic fluorescence of the compound on mixing with protein” value in data set [10] and in data set [12] was “concentration-dependent changes” each time. In addition, the Intrinsic clearance in data set [13], in data set [19] and in [20] was under 0.3 mL/min/g in each case. Further, the half-life in [13], in [19] and in [20] was over 3 h in each case. Moreover, in [14], the apical-to-basolateral permeability (Papp A→B) came to 5.42 ×10⁻⁶ cm/s. In addition, the Papp B→A in data set [14] is 3.51 ×10⁻⁶ cm/s. The “Pexact, A > B” value in data set [15] amounted to 5.355 ×10⁻⁶ cm/s. For the same compound, the “Pexact, B > A” value in data set [15] is 3.833 ×10⁻⁶ cm/s. The efflux ratio in [16] (setting [30]) stood at 0.65; in data set [16] (MDCK-MDR1, Pexact efflux ratio), 0.72. In [18], the “Effect on rate of intrinsic GDP release” value is listed as “lack of effect”. Further, the “Level of GFP-tagged GTP-KRAS(G12D) pulled down by c-Raf RBD” value in data set [21] is listed as “significantly reduced”. Further, in [21], the “Level of endogenous RAS pulled down by c-Raf RBD” value is “significantly reduced”. Besides, in data set [22] (nude mice, 5 days per week), the “Weight gain of treated mice” value is “did not affect weight gain”. For the same compound, the Tumor growth entry in data set [22] (nude mice, 5 days per week, maintained until day 20) is on record as “small but statistically significant reduction”. The “ERK activation within tumors (p-ERK western blot)” value in data set [22] (tumor lysates) is “small but significant reduction”. For the same compound, the “Effect on rate of SOS-mediated GDP release” value in [24] is listed as “lack of effect”.

Take `Cn1cnc(Cn2ccc3ccc(CNCc4[nH]c5ccccc5c4[C@H]4NC(=O)c5ccc(O)cc54)cc32)c1` [BI-2852]: the half-inhibitory concentration (IC50) in [28] and in [29] was 500 to 700 nM each time.

Take `CC(C)CN(C[C@@H](O)[C@H](Cc1ccccc1)NC(=O)O[C@H]1CCOC1)S(=O)(=O)c1ccc(N)cc1` [amprenavir]: in data set [14], the Papp A→B turned out to be 1.65 ×10⁻⁶ cm/s and the Papp B→A is 17.1 ×10⁻⁶ cm/s. Moreover, in [15], the “Pexact, A > B” value was determined as 1.436 ×10⁻⁶ cm/s and the “Pexact, B > A” value was 24.325 ×10⁻⁶ cm/s. In addition, in [16] (setting [30]), the efflux ratio was 10.3. In addition, the efflux ratio in [16] (MDCK-MDR1, Pexact efflux ratio) came to 16.9.

In [14], `CC(C)NCC(O)COc1cccc2ccccc12` (centres unmarked) [propranolol] had a Papp A→B of 31.2 ×10⁻⁶ cm/s and a Papp B→A of 15 ×10⁻⁶ cm/s. In data set [15], the “Pexact, A > B” value was found to be 39.979 ×10⁻⁶ cm/s and the “Pexact, B > A” value stood at 20.715 ×10⁻⁶ cm/s. Further, the efflux ratio in data set [16] (setting [30]) is 0.48. Further, the efflux ratio in data set [16] (MDCK-MDR1, Pexact efflux ratio) was 0.52.

As usually defined, the Kd is the free concentration of one partner at which half of the binding sites on the other are occupied at equilibrium, for simple one-to-one binding. One may read the EC50 as the midpoint of the concentration-response curve. A low value points to a more potent agent. The term half-life denotes how long it takes for the measured level to halve. Usually Papp A→B stands for the apparent permeability from the apical to the basolateral side of a cell layer. Read a low Papp A→B as poor permeation. In general, Papp B→A refers to the apparent permeability from the basolateral to the apical side of a cell layer. As usually defined, the efflux ratio is a quotient of directional permeabilities that is used to spot active efflux. As a reminder, the IC50 is the concentration at which inhibition is half-maximal.

The values are drawn from paper PMC10125367 (ACS Bio & Med Chem Au, 2022).
